Results on two compounds are retold here after ChEMBL document CHEMBL4028907, “Semisynthesis and Biological Evaluation of Xanthone Amphiphilics as Selective, Highly Potent Antifungal Agents to Combat Fungal Resistance” (J Med Chem, 2017).

Structures are written as SMILES. Values after ≈ are worked out from the molar mass of the structure shown.

Test [1] concerns Klebsiella pneumoniae. The test is described as follows: Antibacterial activity against Klebsiella pneumoniae DM4299 by two fold serial dilution method. The class given is functional. In short, it runs like this: (§1)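 Broth microdilution (CLSI, minor modifications) in Sabouraud dextrose, Mueller−Hinton or RPMI 1640 broth; two-fold serial dilutions of compound from stock to final 100 to 0.78 μg/mL. MIC taken as lowest concentration giving no visible growth.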

Test [2] can be described thus: Selectivity index, ratio of HC50 for New Zealand white rabbit RBC to MIC for Candida albicans ATCC 10231.
Test [3] concerns Candida albicans. The test is described as follows: Antifungal activity against Candida albicans ATCC90028 after 24 hrs by two fold serial dilution method. The class given is functional. Conditions: ATCC90028, 24 h. In short, it runs like this:
(§2)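 Candida grown on Sabouraud dextrose agar at 35 °C for 24 h, adjusted to ~5×10^3 CFU/mL. Two-fold dilutions from 100 to 0.78 μg/mL in Sabouraud dextrose broth, incubated at 35 °C for 24 h. MIC is the lowest concentration inhibiting growth by eye and by OD600. CLSI-based with minor modifications.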

Test [4] deals with Bacillus cereus. The test is described as follows: Antibacterial activity against Bacillus cereus ATCC11778 by two fold serial dilution method. The class given is functional. In short, it runs like this: as §1
The test system of test [5] is Staphylococcus aureus. Briefly: Antibacterial activity against Staphylococcus aureus DM4001R by two fold serial dilution method. Format: functional. Put shortly:
as §1

The test system of test [6] is Candida albicans. The test is described as follows: Antifungal activity against drug resistant Candida albicans DF2672R after 24 hrs by two fold serial dilution method. Format: functional. In short, it runs like this: as §2
For test [7], the system named is Pseudomonas aeruginosa. The test is described as follows: Antibacterial activity against Pseudomonas aeruginosa DM23155 by two fold serial dilution method. The class given is functional. Put shortly:
as §1

The subject of test [8] is Candida albicans. Briefly: Antifungal activity against Candida albicans ATCC 10231 after 24 hrs by two fold serial dilution method. Format: functional. The conditions noted are these: ATCC 10231, 24 h. Put shortly: as §2
In test [9] the test system is Candida albicans. Briefly: Antifungal activity against Candida albicans ATCC24433 after 24 hrs by two fold serial dilution method. The class given is functional. Conditions: ATCC24433, 24 h. Put shortly:
as §2

In test [10] the test system is Candida albicans. The test is described as follows: Antifungal activity against Candida albicans DF1976R after 24 hrs by two fold serial dilution method. The class given is functional. In short, it runs like this:
as §2

For test [11], the system named is Staphylococcus aureus. Briefly: Antibacterial activity against methicillin resistant Staphylococcus aureus DM21455 by two fold serial dilution method. The class given is functional. Put shortly:
(§3)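 Broth microdilution per CLSI guidelines with minor modifications, run in Mueller−Hinton broth; MIC is the lowest concentration giving no visible growth.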

Test [12] deals with Staphylococcus aureus. Briefly: Antibacterial activity against methicillin resistant Staphylococcus aureus DM9808R by two fold serial dilution method. The class given is functional. In short, it runs like this:
as §3

For test [13], the system named is Candida albicans. The test is described as follows: Antifungal activity against Candida albicans ATCC11651 after 24 hrs by two fold serial dilution method. Conditions: ATCC11651, 24 h. The class given is functional. In short, it runs like this:
as §2

Test [14] has as its system Fusarium solani. Briefly: Antifungal activity against Fusarium solani 62877 after 48 hrs by two fold serial dilution method. Format: functional. Conditions: Fusarium solani, 62877, 48 h. In short, it runs like this:
(§4)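 Moulds grown on potato dextrose agar, 30 °C, 4 days; inoculum adjusted to about 5×10^3 CFU/mL. Two-fold serial dilutions in RPMI-1640 broth, 100 to 0.78 μg/mL final, mixed with equal volume of cell suspension; incubated 30 °C, 48 h. MIC = lowest concentration inhibiting growth, judged visually and by OD530.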

In test [15] the test system is Fusarium oxysporum. The test is described as follows: Antifungal activity against Fusarium oxysporum 64530 after 48 hrs by two fold serial dilution method. The class given is functional. Conditions: Fusarium oxysporum, 64530, 48 h. In short, it runs like this: as §4
The test system of test [16] is Aspergillus fumigatus. The test is described as follows: Antifungal activity against Aspergillus fumigatus TCC MYA3626 after 48 hrs by two fold serial dilution method. The conditions noted are these: TCC MYA3626, 48 h. Format: functional. In short, it runs like this:
as §4

The test system of test [17] is Fusarium solani. Briefly: Antifungal activity against Fusarium solani 52628 after 48 hrs by two fold serial dilution method. Format: functional. Conditions: Fusarium solani, 52628, 48 h. Put shortly: as §4
Test [18] concerns Aspergillus fumigatus. Briefly: Antifungal activity against Aspergillus fumigatus TCC 90906 after 48 hrs by two fold serial dilution method. The class given is functional. The conditions noted are these: TCC 90906, 48 h. Put shortly:
as §4

The subject of test [19] is Fusarium oxysporum. The test is described as follows: Antifungal activity against Fusarium oxysporum MYA3461 after 48 hrs by two fold serial dilution method. Conditions: MYA3461, 48 h. Format: functional. Put shortly:
as §4

Test [20] deals with Aspergillus flavus. Briefly: Antifungal activity against Aspergillus flavus TCC MYA3631 after 48 hrs by two fold serial dilution method. The class given is functional. Conditions: TCC MYA3631, 48 h. In short, it runs like this:
as §4

Test [21] has as its system Fusarium solani. The test is described as follows: Antifungal activity against Fusarium solani MYA3636 after 48 hrs by two fold serial dilution method. The class given is functional. The conditions noted are these: MYA3636, 48 h. Put shortly: as §4
Test [22] relates to Fusarium solani. The test is described as follows: Antifungal activity against Fusarium solani 46492 after 48 hrs by two fold serial dilution method. The class given is functional. Conditions: Fusarium solani, 46492, 48 h. Put shortly:
as §4

The test system of test [23] is Aspergillus flavus. Briefly: Antifungal activity against Aspergillus flavus TCC 204304 after 48 hrs by two fold serial dilution method. The class given is functional. The conditions noted are these: TCC 204304, 48 h. In short, it runs like this: as §4
Test [24] concerns Aspergillus brasiliensis. Briefly: Antifungal activity against Aspergillus brasiliensis TCC16404 after 48 hrs by two fold serial dilution method. The class given is functional. Conditions: TCC16404, 48 h. Put shortly:
as §4

Usually MIC stands for the smallest concentration in the dilution series that meets the test's criterion for growth inhibition. Read a low MIC as inhibition by little substance.

Regarding `CCCN(CCC)CC(O)COc1cc2oc3cc(OCC(O)CN(CCC)CCC)c(OC)c(CC=C(C)C)c3c(=O)c2c(O)c1CC=C(C)C` (stereo not given), the MIC was above 50 µg/mL in test [1]; 6.25 µg/mL (≈ 8.62 µM) in test [3]; 6.25 to 12.5 µg/mL (≈ 8.62 to 17.2 µM) in [4]; 6.25 to 12.5 µg/mL (≈ 8.62 to 17.2 µM) in [5]; 3.13 µg/mL (≈ 4.32 µM) in test [6]; above 50 µg/mL in test [7]. For the same compound, the MIC was 3.13 µg/mL (≈ 4.32 µM) in test [8]; 6.25 µg/mL (≈ 8.62 µM) in test [9]; 6.25 µg/mL (≈ 8.62 µM) in test [10]; 6.25 to 12.5 µg/mL (≈ 8.62 to 17.2 µM) in [11]; 6.25 to 12.5 µg/mL (≈ 8.62 to 17.2 µM) in test [12]; 6.25 µg/mL (≈ 8.62 µM) in test [13]. Further, the Selectivity Index in test [2] is above 128.
For the compound `CC[C@H](C)C[C@H](C)CCCCCCCCC(=O)N[C@H]1C[C@@H](O)[C@@H](NCCN)NC(=O)[C@@H]2[C@@H](O)CCN2C(=O)[C@H]([C@H](O)CCN)NC(=O)[C@H]([C@H](O)[C@@H](O)c2ccc(O)cc2)NC(=O)[C@@H]2C[C@@H](O)CN2C(=O)[C@H]([C@@H](C)O)NC1=O` [CASPOFUNGIN], the MIC in test [14] is above 50 µg/mL; in test [15], above 50 µg/mL; in test [3], 0.1 µg/mL (≈ 0.0915 µM); in test [16], above 50 µg/mL; in [6] it was 0.2 µg/mL (≈ 0.183 µM); in [17], above 50 µg/mL. Besides, the minimum inhibitory concentration (MIC) in test [18] was above 50 µg/mL; in test [19], above 50 µg/mL; in test [20], above 50 µg/mL; in [21], above 50 µg/mL; in test [8] it was 0.1 µg/mL (≈ 0.0915 µM); in test [9] it was 0.2 µg/mL (≈ 0.183 µM). The minimal inhibitory concentration (MIC) in test [10] is 0.2 µg/mL (≈ 0.183 µM); in [22], above 50 µg/mL; in test [23], above 50 µg/mL; in test [24] it was above 50 µg/mL; in test [13], 0.2 µg/mL (≈ 0.183 µM).
